Calls of active or inactive are those of the source. The calls are words filed in the database; no cut-off is given here.
Tests used:
[1] = Binding affinity to egg yolk phosphotidylcholine liposomes assessed as induction of chloride ion efflux after 250 secs by fluorimetric analysis relative to lipid
Method in brief: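 EYPC LUVs (100 nm extruded) loaded with 2 mM lucigenin, 100 mM NaCl and 10 mM sodium phosphate pH 6.4. Liposomes are suspended in NaNO3 buffer at 37 °C. Transporter in MeOH, at various concentrations, is added at 50 s and Triton X-100 lysis at 300 s. Chloride efflux is read as lucigenin fluorescence (ex 372, em 503 nm). Traces are averaged over triplicates.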

[2] = test system: Escherichia coli; test: Antibacterial activity against Escherichia coli SK037 expressing TolC mutant measured for 24 hrs; type: functional
Method in brief: (§1)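 Broth microdilution in LB at 37°C. Overnight precultures regrown to OD600 0.5, then diluted to OD600 0.1. Compound added in DMSO, final DMSO max 2.5% (v/v). Plates stirred; OD600 read at 0, 4, 8 and 24 h. MIC taken as lowest concentration with no detectable growth. Triplicates from independent cultures.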

[3] = test system: Bacillus thuringiensis; test: Antibacterial activity against Bacillus thuringiensis HD73 measured for 24 hrs; type: functional
Method in brief: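 Broth microdilution in LB. Overnight 37 °C preculture, regrown to OD600 0.5, diluted to OD600 0.1. Wells hold culture plus compound in DMSO (DMSO max 2.5% v/v final). Incubated at 37 °C with stirring, OD600 read at 0, 4, 8 and 24 h. MIC is the lowest concentration with no detectable growth. Triplicates from independent cultures.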

[4] = test system: Escherichia coli; test: Antibacterial activity against wild type Escherichia coli DH5alpha measured for 24 hrs; type: functional, DH5[alpha]; method in brief: as §1
[5] = Hemolytic activity in human RBC at 25 uM after 1 hr relative to control; type: ADME, cell-based, Erythrocyte; details: red blood cells (RBC), read-out: Activity
Method in brief: (§2)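 Human type O erythrocytes are washed in PBS and used at 2% v/v. Two-fold serial dilutions in DMSO are added, then incubated for 1 or 24 h at 37 °C with gentle shaking. After centrifugation at 2000g, hemoglobin release is read as supernatant A405. It is normalized to PBS (0%) and 0.5% Triton X-100 (100%). Mean of three experiments.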

[6] = Hemolytic activity in human RBC at 25 uM after 24 hrs relative to control; type: cell-based, Erythrocyte; details: red blood cells (RBC), read-out: Activity; method in brief: as §2
[7] = test system: Escherichia coli; test: Ratio of MIC for wild type Escherichia coli DH5alpha to MIC for Escherichia coli SK037 expressing TolC mutant; type: functional
[8] = Induction of nitrate anions efflux in chloroform phase at 1 mM by fluorescence-based U-tube method; type: physicochemical; details: 1000 µM
Method in brief: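 U-tube: 10 mL chloroform containing 1 mM ionophore separates 5 mL of 0.1 mM aqueous lucigenin (donor arm) from 5 mL water (receiving arm). Lucigenin fluorescence in the receiving phase is monitored at ex 372 and em 503 nm. Neat chloroform serves as control.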

[9] = test system: Lipid bilayer; test: Binding affinity to DPPC liposomes assessed as induction of chloride ion efflux at 35 to 45 degC after 250 secs by fluorimetric analysis; details: Microsome
Method in brief: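 Lucigenin-loaded (2 mM) DPPC LUVs (100 nm extruded) containing 100 mM NaCl and 10 mM sodium phosphate pH 6.4, external dye removed by gel filtration. Vesicles diluted into 2.5 mL stirred phosphate buffer at 35, 40 or 45°C. Transporter in MeOH added at t = 50 s to 10 mol% relative to lipid; Triton X-100 lysis at 300 s. Fluorescence ex 372/em 503 nm. Average of three runs.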

[10] = test system: Escherichia coli; test: Induction of membrane permeabilization in Escherichia coli SK037 expressing TolC mutant at 40 times MIC after 2 hrs by diSC25 dye-based fluorescence assay; type: functional, organism-based
Method in brief: (§3)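 E. coli SK037 grown overnight in LB at 37°C, washed in 5 mM HEPES pH 7.3 with 20 mM glucose and diluted to A600 0.15. diSC25 (1 µM final) equilibrated 1 h at 37°C to a stable baseline. Compound in DMSO added to 0.4 mM or 1 mM final. Fluorescence ex 600/em 660 nm followed ~2 h with stirring at 37°C.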

[11] = test system: Escherichia coli; test: Induction of membrane depolarization in Escherichia coli SK037 expressing TolC mutant at 40 times MIC after 2 hrs by diSC25 dye-based fluorescence assay; type: functional, organism-based; method in brief: as §3
[12] = test system: Escherichia coli; test: Antibacterial activity against Escherichia coli SK037 expressing TolC mutant assessed as change in cell morphology and membrane damage after 12 to 24 hrs by field emission scanning electron microscopic analysis; type: functional, organism-based
Method in brief: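 E. coli SK037 grown in LB, washed three times, resuspended in 10 mM PBS pH 7.4 and diluted to A600 1.20 (9 x 10^8 CFU/mL). Cells exposed to 0.04 mM or 0.08 mM compound (added in DMSO) on poly-lysine-coated glass slides at 37°C for 12 h or 24 h. Fixed with 2.5% glutaraldehyde, stained with 1% OsO4, ethanol-dehydrated, critical-point dried, carbon-coated, imaged by field emission SEM.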

[13] = Escherichia coli, SK037, 24 h, read-out: MIC
[14] = Bacillus thuringiensis, HD73, 24 h, read-out: MIC
[15] = Escherichia coli, DH5[alpha], 24 h, read-out: MIC

| SMILES | EC50 [1] [mol%] | MIC [2, 13] [µM] | MIC [3, 14] [µM] | MIC [4, 15] [µM] | Ratio [7] | further results |
| --- | --- | --- | --- | --- | --- | --- |
| C(#Cc1ccc(Cn2c[n+](Cc3ccc(C#Cc4ccccc4)cc3)c3ccccc32)cc1)c1ccccc1.[Br-] | 14.8 | > 100 | 10 | > 100 | – | – |
| C(#Cc1ccc(C[n+]2cn(-c3cccc(-n4c[n+](Cc5ccc(C#Cc6ccccc6)cc5)c5ccccc54)n3)c3ccccc32)cc1)c1ccccc1.O=S(=O)([O-])C(F)(F)F.O=S(=O)([O-])C(F)(F)F | 12 | – | – | – | – | MIC [3]: 10 µM; MIC [4]: >100 µM |
| C(#Cc1ccc(C[n+]2cn(Cc3cccc(Cn4c[n+](Cc5ccc(C#Cc6ccccc6)cc5)c5ccccc54)n3)c3ccccc32)cc1)c1ccccc1.O=S(=O)([O-])C(F)(F)F.O=S(=O)([O-])C(F)(F)F | 0.46 | – | – | – | 2.5 | hemolysis at 1 h, 25 µM [5]: < 10%; hemolysis at 24 h, 25 µM [6]: 10%; Activity [8]: Active; MIC [2]: 10 µM; MIC [3]: 2 µM; MIC [4]: 25 µM |
| C(#Cc1ccc(C[n+]2cn(Cc3cccc(Cn4c[n+](Cc5ccc(C#Cc6ccccc6)cc5)c5ccccc54)n3)c3ccccc32)cc1)c1ccccc1 | – | – | – | – | – | Activity [9]: Active; Activity [10]: Active; Activity [11]: Active; Activity [12]: Dose-dependent effect |
| C(#Cc1ccc(C[n+]2cn(Cc3cccc(Cn4c[n+](Cc5ccc(C#Cc6ccccc6)cc5)c5ccccc54)n3)c3ccccc32)cc1)c1ccccc1.[Br-].[Br-] | 14 | 10 | – | – | 10 | Activity [8]: Not Active; MIC [3]: 10 µM; MIC [4]: 100 µM |
| C(#Cc1ccc(C[n+]2cn(Cc3cccc(Cn4c[n+](Cc5ccc(C#Cc6ccccc6)cc5)c5ccccc54)n3)c3ccccc32)cc1)c1ccccc1.O=S(=O)([N-]S(=O)(=O)C(F)(F)F)C(F)(F)F.O=S(=O)([N-]S(=O)(=O)C(F)(F)F)C(F)(F)F [listing 1 of 2 here] | – | – | – | – | – | Activity [9]: Active; Activity [10]: Active; Activity [11]: Active |
| C(#Cc1ccc(Cn2c[n+](Cc3ccc(C#Cc4ccccc4)cc3)c3ccccc32)cc1)c1ccccc1.O=S(=O)([N-]S(=O)(=O)C(F)(F)F)C(F)(F)F [listing 1 of 2 here] | 5.8 | 25 | 10 | > 100 | 2.5 | – |
| C(#Cc1ccc(C[n+]2cn(-c3cccc(-n4c[n+](Cc5ccc(C#Cc6ccccc6)cc5)c5ccccc54)n3)c3ccccc32)cc1)c1ccccc1.O=S(=O)([N-]S(=O)(=O)C(F)(F)F)C(F)(F)F.O=S(=O)([N-]S(=O)(=O)C(F)(F)F)C(F)(F)F | 6.9 | > 100 | 10 | > 100 | – | – |
| C(#Cc1ccc(C[n+]2cn(-c3cccc(-n4c[n+](Cc5ccc(C#Cc6ccccc6)cc5)c5ccccc54)n3)c3ccccc32)cc1)c1ccccc1.[Br-].[Br-] | 24 | > 100 | 10 | > 100 | – | – |
| C(#Cc1ccc(C[n+]2cn(Cc3cccc(Cn4c[n+](Cc5ccc(C#Cc6ccccc6)cc5)c5ccccc54)n3)c3ccccc32)cc1)c1ccccc1.O=S(=O)([N-]S(=O)(=O)C(F)(F)F)C(F)(F)F.O=S(=O)([N-]S(=O)(=O)C(F)(F)F)C(F)(F)F [listing 2 of 2 here] | 5.6 | 10 | 10 | 50 | 2.5 | Activity [8]: Not Active |
| C(#Cc1ccc(Cn2c[n+](Cc3ccc(C#Cc4ccccc4)cc3)c3ccccc32)cc1)c1ccccc1.O=S(=O)([N-]S(=O)(=O)C(F)(F)F)C(F)(F)F [listing 2 of 2 here] | – | – | – | – | – | Activity [10]: Active |

Source: ChEMBL document CHEMBL3414436, “Strong antibacterial properties of anion transporters: a result of depolarization and weakening of the bacterial membrane” (J Med Chem, 2015)
